E-sel inducer – E-selectin induction in HUVECs, primary screen, imaging, HUVEC, immunofluorescence imaging, single point; P16581; normalized: neutral wells 0, TNF-alpha wells 100; activation, % at 7.58 µM; actives 0.37% (n = 260,000); AID 686992, 2013;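 active = mean E-selectin-positive cell signal at least 10% of the positive control, reached in at least 60% of replicates, without over 20% cell loss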
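assay system = HUVEC, human umbilical vein endothelial cells | input = 3,000 HUVEC seeded per well | medium = EGM-2 growth medium on 0.1% gelatin-coated wells | dosing = one compound dose added by pin transfer | signal = immunofluorescence imaging | read-out basis = % PE-positive cells | control set = TNF-alpha, DMSO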
rRNA inh HTS – reduced GFP signal of wild-type E. coli, primary screen, bacterial rRNA inhibitor project, GFP/RFP fluorescence, OD600, single point; actives 1.6% (n = 350,000); AID 720706, 2013; GFP signal change (wild-type ribosome), % (no concentration beside the values); E. coli WT GFP vs humanized-ribosome RFP mutants, 24 h; hits give low values; DMSO median 0, no signal -100;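 active = significant combined selectivity score with lowered wild-type GFP, culture density cut under 30%, mutant RFP and density less affected; inactive = any of these conditions unmet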
SIRT5 inh – SIRT5 desuccinylase inhibitors, primary screen, biochemical, fluorescence imaging, single point, set 5 | NAD-dependent protein deacylase sirtuin-5, mitochondrial (Homo sapiens), Q9NXA8 | Purified SirT5, succinyl-peptide AMC, trypsin-coupled fluorescence | inhibition, % at 15 µM | actives 1.1% (n = 330,000) | AID 652115, 2013; in the data active = inhibition above about 15%
Target sequence (Q9NXA8 whole entry, looked up): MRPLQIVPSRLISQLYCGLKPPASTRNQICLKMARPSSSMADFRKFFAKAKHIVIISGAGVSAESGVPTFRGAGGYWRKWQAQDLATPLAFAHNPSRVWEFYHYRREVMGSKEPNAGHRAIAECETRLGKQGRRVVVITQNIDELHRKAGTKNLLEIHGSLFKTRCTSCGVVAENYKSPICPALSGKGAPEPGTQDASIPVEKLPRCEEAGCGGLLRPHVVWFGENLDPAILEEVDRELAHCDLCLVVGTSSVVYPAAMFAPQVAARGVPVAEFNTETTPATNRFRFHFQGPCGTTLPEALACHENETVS
FN deposition inh – inhibitors of fibronectin matrix deposition, primary screen, AH1F cells, Alexa488-fibronectin fluorescence, plate reader. AH1F fibroblasts, overnight. inhibition, % at 12.6 µM. actives 0.086% (n = 350,000);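 active = mean inhibition across replicates of 30% or more, regardless of how many single replicates reach that level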;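 note: positive control wells lacked labelled fibronectin entirely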
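Measured by – fluorescence 485/525 nm · System – AH1F fibroblast monolayer, labelled fibronectin deposition · Amount – 10000 cells per well · Buffer or medium – serum-reduced DMEM (2% serum) · Doses – single dose, pinned · Also added – fluorescent fibronectin at 24 nM final · Schedule – 1 h cell attachment, overnight exposure to compound and label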
C2C12 statin – suppressors of statin myotoxicity in C2C12 myotubes, primary screen, cell-based, single point, plate reader; C2C12 myotubes + simvastatin, ATP luminescence, 48 h; scaled: DMSO 0, geranylgeraniol control 100; rescue of ATP level, % at 7.49 µM; actives 0.78% (n = 330,000); AID 602340, 2012;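 active = mean ATP rescue above about 67%, or every replicate alone reaching that limit, limit read from the data, passing the limit was not always enough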;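 note: myotubes were challenged with 10 µM simvastatin during compound exposure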
FGF22 binding – binders of human FGF22 protein, primary screen, FGF22 synaptogenesis inhibitor project, biophysical, thermal shift, single point; recombinant FGF22 thermal shift, SYPRO orange fluorescence; percent of sucrose octasulfate shift, DMSO zero; actives 1.5% (n = 340,000); activity (Tm shift, normalised), % at 9.99 µM;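 active = mean Tm shift, scaled 0 neutral to 100 positive control, at about 1.3% or above, every replicate too, limit read from the data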
Target sequence (Q9HCT0 whole entry, looked up): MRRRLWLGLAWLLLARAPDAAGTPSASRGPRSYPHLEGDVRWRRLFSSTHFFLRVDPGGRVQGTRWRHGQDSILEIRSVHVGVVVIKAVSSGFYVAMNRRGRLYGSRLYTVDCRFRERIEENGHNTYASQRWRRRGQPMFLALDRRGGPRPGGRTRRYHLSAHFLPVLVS
* hit, by the source's call; . = not tested or not shown; ! = not active in a repeat. Sampled rows, rich in hits. Any-hit rate of the full collection: about 4%.

SMILES	E-sel inducer	rRNA inh HTS	SIRT5 inh	FN deposition inh	C2C12 statin	FGF22 binding
Cn1c(N)c(C(=O)COC(=O)/C=C/c2ccc(Cl)cc2Cl)c(=O)n(C)c1=O	0	7	.	-8	1	44*
Cc1ccc(C(=O)COC(=O)CN2C(=O)C3C4CC(C(Br)C4Br)C3C2=O)cc1 (centres undefined)	1	5	102*	0	-6	0
C[C@@H]1CN([C@@H](C)CO)C(=O)c2cc(C#CCN(C)C)cnc2O[C@H]1CN(C)S(=O)(=O)c1ccccc1	0	3	1	5	-20	0
C[C@@H]1CN([C@H](C)CO)C(=O)c2cccc(NC(=O)c3nc4ccccc4s3)c2O[C@H]1CN(C)Cc1ccc(C(F)(F)F)cc1	-3	0	20*	-9	-50	0
COc1ccc(NC(=O)Nc2ccc3c(c2)C(=O)N([C@@H](C)CO)C[C@@H](C)[C@@H](CN(C)Cc2ccncc2)O3)cc1	-5	-1	27*	.	-1	0
NC(=O)c1cc(C(=O)c2ccc(Cl)cc2)c[nH]1	.	-23*	-8	-15	.	0
CCC1CCc2sc(C(=O)OCC(=O)N(CCOC)c3c(N)n(Cc4ccccc4)c(=O)[nH]c3=O)cc2C1 (centres undefined)	-2	12	1	5	5	0
Cc1cc2nc(CSc3ccccc3)cc(=O)n2[nH]1	.	-20	29*	-6	.	0
NC(=O)c1nsc(C(=O)N(c2ccccc2F)C(C(=O)NCc2ccc(F)cc2)c2ccc(O)cc2)c1N (centres undefined)	.	-40*	-1	11	4	0
CCC1COC(c2cccn2Cc2ccc(Cl)cc2)=N1 (centres undefined)	.	-22*	.	-4	8	0
Cc1ccc(S(=O)(=O)NC(CC(C)C)C(=O)NCC(c2ccco2)N2CCCCC2)cc1 (centres undefined)	.	6	-4	.	-7	.
O=C(CCc1ccc(O)c(O)c1)NNC(=S)Nc1ccc(Br)cc1Cl	.	-24*	3	9	.	1
CC(=O)Nc1cccc(/C(C)=N/Nc2ccc(S(=O)(=O)Nc3ccccc3C(=O)O)cc2[N+](=O)[O-])c1	.	-4	21*	-5	23	0
CCCCNC(=O)c1onc(CSc2cc(C)ccc2C)c1C(=O)O	0	-40*	2	9	-1	1
CC(C)NC(=O)Nc1ccc2c(c1)C(=O)N([C@@H](C)CO)C[C@H](C)[C@H](CN(C)Cc1ccc(C(F)(F)F)cc1)O2	51*	1	3	.	3	0
S=c1[nH]nc(-c2cc(-c3ccccc3)n[nH]2)n1/N=C/c1ccccc1	0	-15*	-1	-13	9	0
Cc1cc(C)c2sc(NNC(=O)C3COc4ccccc4O3)nc2c1 (centres undefined)	83*	-45	-1	0	-5	0
COc1ccc(S(=O)(=O)Nc2ccc3c(c2)C(=O)N([C@H](C)CO)C[C@@H](C)[C@@H](CN(C)C(=O)Nc2cccc4ccccc24)O3)cc1	75*	-7	3	.	23	0
CCCNC(=O)[C@@H]1[C@@H](CO)[C@@H]2Cn3c(cccc3=O)[C@@H]2N1CC1CCCC1	0	2	3	-1	.	.
Cc1ccc(-c2ccc3c(c2)O[C@H](CN(C)Cc2ccccn2)[C@H](C)CN([C@H](C)CO)S3(=O)=O)cc1	1	-48	5	.	-15	0
C[C@@H]1CCCCO[C@H](CN(C)Cc2ccncc2)[C@H](C)CN([C@@H](C)CO)C(=O)c2cc(N(C)C)ccc2O1	1	0	0	.	-30	.
CCc1n[nH]c2c1/C(=N/O)CCC2	.	.	.	.	87*	.
O=C(Cc1ccccc1)Nc1ccc(C(=O)NCc2ccccc2)cc1	.	20	-1	-1	-9	-1
COc1cccc(-c2ccc(C3[C@H]4CNC[C@@H]3N4S(=O)(=O)c3cccc(Cl)c3)cc2)c1 (some centres undefined)	-1	-57	7	-9	.	.
Cc1cc(=O)[nH]c(SCC(=O)Nc2ccc(C(=O)O)cc2)n1	.	3	1	.	-10	0
SMILES	E-sel inducer	rRNA inh HTS	SIRT5 inh	FN deposition inh	C2C12 statin	FGF22 binding
C[C@@H]1CN([C@H](C)CO)C(=O)c2cc(-c3cccnc3)cnc2O[C@H]1CN(C)C(=O)C1CCOCC1	0	2	-2	.	6	0
C[C@@H]1CN([C@@H](C)CO)C(=O)Cc2cc(NS(=O)(=O)c3ccc(F)cc3)ccc2O[C@H]1CN(C)CC1CCCCC1	0	1	16*	.	41	0
Cc1ccsc1/C=C1/NC(=O)N(Cc2ccc(F)cc2)C1=O	.	.	1	3	.	43*
Cc1cccc(NC(=O)Nc2ccc3c(c2)C(=O)N(C)[C@H]2CC[C@@H](CC(=O)NCc4ccccc4Cl)O[C@@H]2CO3)c1	0	-3	7	-6	-41	0
O=C(NC1CCCC1)C1c2ccccc2OCC(=O)N1Cc1ccccn1 (centres undefined)	.	.	-4	3	.	0
C[C@@H]1CN([C@H](C)CO)S(=O)(=O)c2ccc(C#Cc3ccc(F)cc3)cc2O[C@H]1CN(C)S(=O)(=O)c1ccc(F)cc1	0	2	26*	3	-3	0
Cc1noc(C)c1S(=O)(=O)Nc1ccc2c(c1)C(=O)N([C@H](C)CO)C[C@H](C)[C@@H](CN(C)S(=O)(=O)c1ccc(F)cc1)O2	0	-25*!	2	10	20	0
C[C@H](CO)N1C[C@H](C)[C@@H](CN(C)Cc2ccc(C(=O)Nc3ccccc3N)cc2)Oc2c(NC(=O)Nc3ccccc3)cccc2C1=O	5	3	0	.	35	0
C[C@H](CO)N1C[C@H](C)[C@@H](CN(C)Cc2ccc(C(=O)O)cc2)Oc2c(NC(=O)C3CCOCC3)cccc2C1=O	-5	4	4	.	-29	0
O=C(c1ccncc1)N1CCN(C(=O)c2cccs2)CC1	.	.	.	.	-5	.
CCc1ccc(N2CC(C(=O)Nc3nccs3)CC2=O)cc1 (centres undefined)	.	.	.	.	-2	.
O=C(Nc1ccc(Cl)cc1)Nc1nc(-c2ccccc2)cs1	.	-38*	-7	0	.	0
CO[C@H]1CN(C)C(=O)c2ccc(NC(=O)c3cccc(F)c3)cc2OC[C@@H](C)NC[C@H]1C	0	3	-4	-18	-2	0
C[C@H]1CN([C@@H](C)CO)S(=O)(=O)c2ccc(C#CC3CC3)cc2O[C@@H]1CN(C)C(=O)c1cnccn1	0	-2	2	.	-9	0
O=C(NC(Cc1ccc(O)cc1)C(=O)O)c1ccco1 (centres undefined)	.	17	1	16	.	43*

High-throughput results from PubChem.
